Results reported in ChEMBL document CHEMBL2380254, “Optimization of tocotrienols as antiproliferative and antimigratory leads” (Eur J Med Chem, 2013).

Tests used:
Format in all cases: functional
MDA-MB-231 [1] = experiment: Growth inhibition of human MDA-MB-231 cells assessed as cell growth at 10 uM after 48 hrs by sulforhodamine B assay; details: MDA-MB-231, 48 h, read-out: Activity
Outline: (§1)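 Single-dose NCI-60 screen: adherent cells in RPMI 1640 with 5% FBS were exposed to 10 µM for 48 h at 37 °C after a 24 h preincubation. They were fixed in situ with cold TCA (10% final), stained with 0.4% SRB in 1% acetic acid, solubilized in 10 mM Tris base, and read at 515 nm. Percent growth was taken relative to time-zero and control plates.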

DU-145 = experiment: Growth inhibition of human DU145 cells assessed as cell growth at 10 uM after 48 hrs by sulforhodamine B assay; details: DU-145, 48 h, read-out: Activity
Outline: (§2)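 NCI-60 single-dose screen at 10 µM: cells in RPMI 1640 with 5% FBS, preincubated 24 h, then exposed 48 h at 37 °C. TCA fixation (16% final for suspension cells), SRB staining, absorbance 515 nm. Percent growth relative to time-zero and untreated control plates; negative values indicate cell kill.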

SN12C = experiment: Growth inhibition of human SN12C cells assessed as cell growth at 10 uM after 48 hrs by sulforhodamine B assay; details: read-out: Activity
Outline: (§3)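 Single-dose NCI-60 test at 10 µM. Cells were grown in RPMI 1640 with 5% FBS and 2 mM L-glutamine, preincubated 24 h, with T0 plates TCA-fixed. Exposure was 48 h at 37 °C, 5% CO2. Cells were fixed with cold TCA (final 10%, 4 °C, 60 min), stained with SRB and read at 515 nm. Percent growth was taken relative to T0 and untreated control; negative values denote cell kill.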

OVCAR-8 = experiment: Growth inhibition of human OVCAR8 cells assessed as cell growth at 10 uM after 48 hrs by sulforhodamine B assay; details: OVCAR-8, 48 h, read-out: Activity; outline: as §1
IGROV-1 = experiment: Growth inhibition of human IGROV1 cells assessed as cell growth at 10 uM after 48 hrs by sulforhodamine B assay; details: IGROV-1, 48 h, read-out: Activity; outline: as §2
SK-MEL-5 = experiment: Growth inhibition of human SK-MEL-5 cells assessed as cell growth at 10 uM after 48 hrs by sulforhodamine B assay; details: SK-MEL-5, 48 h, read-out: Activity; outline: as §1
SK-MEL-28 = experiment: Growth inhibition of human SK-MEL-28 cells assessed as cell growth at 10 uM after 48 hrs by sulforhodamine B assay; details: SK-MEL-28, 48 h, read-out: Activity; outline: as §1
LOX IMVI = experiment: Growth inhibition of human LOXIMVI cells assessed as cell growth at 10 uM after 48 hrs by sulforhodamine B assay; details: read-out: Activity; outline: as §2
SNB-75 = experiment: Growth inhibition of human SNB75 cells assessed as cell growth at 10 uM after 48 hrs by sulforhodamine B assay; details: SNB-75, 48 h, read-out: Activity; outline: as §3
SF-268 = experiment: Growth inhibition of human SF268 cells assessed as cell growth at 10 uM after 48 hrs by sulforhodamine B assay; details: SF-268, 48 h, read-out: Activity; outline: as §1
NCI-H23 = experiment: Growth inhibition of human NCI-H23 cells assessed as cell growth at 10 uM after 48 hrs by sulforhodamine B assay; details: NCI-H23, 48 h, read-out: Activity; outline: as §1
CCRF-CEM [2] = experiment: Growth inhibition of human CCRF-CEM cells assessed as cell growth at 10 uM after 48 hrs by sulforhodamine B assay; details: read-out: Activity; outline: as §2
MDA-MB-231 [3] = experiment: Growth inhibition of human MDA-MB-231 cells after 48 hrs by sulforhodamine B assay; details: MDA-MB-231, 48 h
Outline: (§4)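 NCI-60 panel cells grown in RPMI 1640 with 5% FBS and 2 mM L-glutamine, seeded at 5000–40,000 cells/well and preincubated 24 h. Five 10-fold dilutions (0.001–100 µM) from DMSO stocks were added for 48 h at 37 °C. Adherent cells were fixed with cold TCA (10% final) for 60 min at 4 °C, stained with 0.4% SRB, and read at 515 nm. GI50 was set where 100×(T−T0)/(C−T0)=50.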

UO-31 = experiment: Growth inhibition of human UO31 cells after 48 hrs by sulforhodamine B assay; details: UO-31, 48 h
Outline: (§5)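 NCI-60 five-dose screen. Cells were grown in RPMI 1640 with 5% FBS and 2 mM L-glutamine, plated at 5000–40,000 cells/well and incubated 24 h before dosing, with T0 plates TCA-fixed. DMSO stocks were diluted to doses of […] and exposed 48 h at 37 °C, 5% CO2. Cells were fixed with cold TCA (final 10%, 60 min, 4 °C), stained with 0.4% SRB in 1% acetic acid for 10 min, solubilized in 10 mM trizma base and read at 515 nm. GI50 is where 100×(T−T0)/(C−T0)=50.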

CAKI-1 = experiment: Growth inhibition of human CAKI-1 cells after 48 hrs by sulforhodamine B assay; details: CAKI-1, 48 h
Outline: (§6)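 NCI-60 screen: cells in RPMI 1640 with 5% FBS and 2 mM glutamine, 5000–40,000 cells/well, preincubated 24 h. Five concentrations (10-fold dilutions; 100 to 0.001 µM) applied for 48 h at 37 °C. TCA fixation, SRB stain, absorbance at 515 nm. Time-zero plates included; GI50 where 100×(T−T0)/(C−T0)=50.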

SK-MEL-2 = experiment: Growth inhibition of human SK-MEL-2 cells after 48 hrs by sulforhodamine B assay; details: SK-MEL-2, 48 h; outline: as §4
SNB-19 = experiment: Growth inhibition of human SNB19 cells after 48 hrs by sulforhodamine B assay; details: SNB-19, 48 h; outline: as §5
KM12 = experiment: Growth inhibition of human KM12 cells after 48 hrs by sulforhodamine B assay; details: KM12, 48 h; outline: as §6
NCI-H522 = experiment: Growth inhibition of human NCI-H522 cells after 48 hrs by sulforhodamine B assay; details: NCI-H522, 48 h; outline: as §4
SR = experiment: Growth inhibition of human SR cells after 48 hrs by sulforhodamine B assay
Outline: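 Suspension leukemia line in RPMI 1640 with 5% FBS and 2 mM L-glutamine, NCI-60 five-dose format ([…]), 48 h at 37 °C. Settled cells were fixed with 80% TCA (final 16%), stained with SRB and read at 515 nm. GI50 is where 100×(T−T0)/(C−T0)=50, with T0 measured at dosing.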

RPMI-8226 = experiment: Growth inhibition of human RPMI8226 cells after 48 hrs by sulforhodamine B assay; details: RPMI-8226, 48 h
Outline: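 NCI-60 suspension lines in RPMI 1640 with 5% FBS and 2 mM L-glutamine, preincubated 24 h. A five-concentration 10-fold series (0.001–100 µM) was given for 48 h at 37 °C. Settled cells were fixed with 80% TCA (16% final), stained with SRB, and read at 515 nm. GI50 was taken where 100×(T−T0)/(C−T0)=50, with T0 plates fixed at drug addition.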

CCRF-CEM [4] = experiment: Growth inhibition of human CCRF-CEM cells after 48 hrs by sulforhodamine B assay; outline: as §6

| SMILES | growth at 10 µM (MDA-MB-231 [1]) | growth at 10 µM (DU-145) | growth at 10 µM (SN12C) | growth at 10 µM (OVCAR-8) | growth at 10 µM (IGROV-1) | growth at 10 µM (SK-MEL-5) | growth at 10 µM (SK-MEL-28) | growth at 10 µM (LOX IMVI) | growth at 10 µM (SNB-75) | growth at 10 µM (SF-268) | growth at 10 µM (NCI-H23) | growth at 10 µM (CCRF-CEM [2]) | GI50 (MDA-MB-231 [3]) | GI50 (UO-31) | GI50 (CAKI-1) | GI50 (SK-MEL-2) | GI50 (SNB-19) | GI50 (KM12) | GI50 (NCI-H522) | GI50 (SR) | also measured |
| --- | --- | --- | --- | --- | --- | --- | --- | --- | --- | --- | --- | --- | --- | --- | --- | --- | --- | --- | --- | --- | --- |
| CC(C)=CCC/C(C)=C/CC/C(C)=C/CC[C@]1(C)CCc2c3c(cc(C)c2O1)OCN(CCCCCCCCO)C3 | -69.6% | -57.7% | -70.7% | -51.9% | -79.9% | 19.1% | -89.2% | -86.9% | -61.4% | -83.1% | -20.7% | -29.7% | 1.1 µM | 3.46 µM | 4.07 µM | 5.59 µM | 1.36 µM | 0.784 µM | 3.75 µM | 0.785 µM | GI50 (RPMI-8226): 1.22 µM; GI50 (CCRF-CEM [4]): 0.865 µM |
| CC(C)=CCC/C(C)=C/CC/C(C)=C/CC[C@]1(C)CCc2c3c(c(C)c(C)c2O1)OCN(CCCCO)C3 | 37.9% | 88.8% | 76.8% | 87.3% | 48.2% | 91% | 106% | -90.5% | 74.2% | 75.2% | 93.5% | 39.9% | 2.34 µM | 8.83 µM | > 10 µM | > 10 µM | 3.03 µM | 1.94 µM | > 10 µM | 2.47 µM | GI50 (RPMI-8226): 5.15 µM; GI50 (CCRF-CEM [4]): 3.45 µM |
| CC(C)=CCC/C(C)=C/CC/C(C)=C/CC[C@]1(C)CCc2c3c(c(C)c(C)c2O1)OCN(CCc1ccc(O)cc1)C3 | 68.5% | 107% | 85.4% | 42.1% | 67.7% | 115% | 76.6% | 30.3% | 69.2% | 83.7% | 88.2% | 49.6% |  |  |  |  |  |  |  |  |  |
| COc1ccc(CCN2COc3c(C)c(C)c4c(c3C2)CC[C@@](C)(CC/C=C(\C)CC/C=C(\C)CCC=C(C)C)O4)cc1OC | 96.1% | 111% | 87.3% | 101% | 87.4% | 107% | 93.6% | 98.6% | 82.8% | 94.8% | 102% | 78% |  |  |  |  |  |  |  |  |  |
| CC(C)=CCC/C(C)=C/CC/C(C)=C/CC[C@]1(C)CCc2cc(O)c(C)c(C)c2O1 [GAMMA-TOCOTRIENOL] | 108% | 99.7% | 96% | 112% | 96.3% | 99.1% | 97.3% | 90% | 84.3% | 108% | 92.8% | 84% |  |  |  |  |  |  |  |  |  |
| CC(C)=CCC/C(C)=C/CC/C(C)=C/CC[C@]1(C)CCc2c3c(cc(C)c2O1)OCN(CCCCCCCCCCO)C3 | 119% | 100% | 92.7% | 74.6% | 80.1% | 85.2% | 99.9% | 87.3% | 74.5% | 97.7% | 90.8% | 49.5% |  |  |  |  |  |  |  |  |  |
